# Changes are numbered by the printed parent chain.
# Assays:
# [1] = target: T1, Adenosine receptor A3 (Homo sapiens) (UniProt P0DMS8); experiment: Displacement of [3H]PSB11 from human A3 adenosine receptor expressed in CHO cell membranes measured after 2 hrs by scintillation spectrometric method
# T1 sequence (whole entry): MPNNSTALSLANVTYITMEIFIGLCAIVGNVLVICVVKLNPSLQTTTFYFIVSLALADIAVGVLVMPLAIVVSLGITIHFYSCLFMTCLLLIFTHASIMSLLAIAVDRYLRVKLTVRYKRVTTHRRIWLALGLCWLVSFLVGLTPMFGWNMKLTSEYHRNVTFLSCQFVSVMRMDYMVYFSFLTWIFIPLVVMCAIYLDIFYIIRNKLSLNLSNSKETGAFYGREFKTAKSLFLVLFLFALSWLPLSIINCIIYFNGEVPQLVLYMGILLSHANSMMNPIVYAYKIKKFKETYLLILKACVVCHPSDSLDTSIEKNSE
# [2] = target: T2, Adenosine receptor A2b (Homo sapiens) (UniProt P29275); experiment: Displacement of [3H]PSB-603 from human A2B adenosine receptor expressed in CHO cell membranes at 1 uM measured after 2 hrs by scintillation spectrometric method relative to control
# T2 sequence (whole entry): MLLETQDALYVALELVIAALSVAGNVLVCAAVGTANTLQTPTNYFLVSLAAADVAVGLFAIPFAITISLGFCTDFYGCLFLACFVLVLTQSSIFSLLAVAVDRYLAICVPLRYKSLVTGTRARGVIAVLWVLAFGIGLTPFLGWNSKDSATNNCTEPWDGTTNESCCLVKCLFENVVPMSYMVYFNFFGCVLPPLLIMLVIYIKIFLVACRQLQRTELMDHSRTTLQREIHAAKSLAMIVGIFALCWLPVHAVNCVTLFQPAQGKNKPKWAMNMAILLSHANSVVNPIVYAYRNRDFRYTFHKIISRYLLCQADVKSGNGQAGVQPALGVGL
# [3] = target: T1, Adenosine receptor A3 (Homo sapiens); experiment: Displacement of [3H]PSB11 from human A3 adenosine receptor transiently expressed in CHOK1 cell membranes measured after 2 hrs by scintillation spectrometric method
# Method in brief: (§1)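 CHO-K1 cells transfected by PEI (3:1, 20 µg DNA/dish) with WT or Y265F7.36 hA3AR, then given 5 mM sodium butyrate for 24 h before membrane preparation.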
# [4] = system: T3, Adenosine receptor A3 (Homo sapiens), P0DMS8 [Y265F]; experiment: Displacement of [3H]PSB11 from human A3 adenosine receptor Y265F (7.36) mutant transiently expressed in CHOK1 cell membranes measured after 2 hrs by scintillation spectrometric method; method in brief: as §1
# T3 sequence (whole entry): T1 sequence (whole entry) with Y265F
# Adenosine receptor A3 [5] = target: T4, Adenosine receptor A3 (Homo sapiens, UniProt P0DMS8); experiment: Irreversible displacement of [3H]PSB11 from human A3 adenosine receptor expressed in CHO cell membranes measured up to 240 mins by scintillation spectrometric method; settings: in the assay text read “Displacement” for “Irreversible displacement”
# T4 sequence (P0DMS8 whole entry): T1 sequence (whole entry)
# Method in brief: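 Bound radioligand sampled at time points up to 240 min, then filtered and counted. Competitor kon (k3) and koff (k4) obtained by Motulsky–Mahan fitting, using [3H]PSB-11 k1 and k2 from earlier work.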
# [6] = target: T1, Adenosine receptor A3 (Homo sapiens); experiment: Reversible displacement of [3H]PSB11 from human A3 adenosine receptor expressed in CHO cell membranes assessed as residual binding level at 10 times Ki measured after 2 hrs by scintillation spectrometric method relative to control
# Method in brief: (§2)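 Samples then either taken unwashed or put through four centrifugation wash cycles before exposure to [3H]PSB-11. Remaining specific binding was normalized to vehicle (100%). Three experiments in duplicate; unpaired t test.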
# [7] = target: T1, Adenosine receptor A3 (Homo sapiens); experiment: (§3) Reversible displacement of [3H]PSB11 from human A3 adenosine receptor expressed in CHO cell membranes assessed as residual binding level at 10 times Ki incubated for 2 hrs followed by 4 times membrane washout and subsequent [3H]PSB11 addition by scintillation spectrometric method relative to control; method in brief: as §2
# Adenosine receptor A3 [8] = target: T4, Adenosine receptor A3; experiment: Competitive surmountable antagonist activity at human A3 adenosine receptor expressed in CHO cell membranes assessed as inhibition of 2-Cl-IB-MECA-induced [35S]-GTPgammaS binding preincubated for 60 mins followed by 2-Cl-IB-MECA and [35S]-GTPgammaS addition and measured after 30 mins; format: functional; settings: read-out: pA2 (converted)
# Adenosine receptor A3 [9] = target: T4, Adenosine receptor A3; experiment: Competitive surmountable antagonist activity at human A3 adenosine receptor expressed in CHO cell membranes assessed as inhibition of 2-Cl-IB-MECA-induced [35S]-GTPgammaS binding measured after 30 mins; format: functional; settings: read-out: pA2 (converted)
# [10] = target: T1, Adenosine receptor A3 (Homo sapiens); experiment: Displacement of [3H]PSB11 from human A3 adenosine receptor expressed in CHO cell membranes at 10 uM measured after 2 hrs by scintillation spectrometric method relative to control
# [11] = target: T1, Adenosine receptor A3 (Homo sapiens); experiment: as §3, with “Irreversible” for “Reversible”, “ans” for “and”
# Method in brief: (§4)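 Membranes then either unwashed or washed four times by centrifugation before [3H]PSB-11 addition. Specific binding normalized to vehicle (100%); three experiments in duplicate; unpaired t test.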
# [12] = system: T3, Adenosine receptor A3 (Homo sapiens), P0DMS8 [Y265F]; experiment: (§5) Displacement of [3H]PSB11 from human A3 adenosine receptor Y265F (7.36) mutant transiently expressed in CHOK1 cell membranes assessed as residual binding level at 10 times IC50 measured after 2 hrs by scintillation spectrometric method
# Method in brief: (§6)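 Membranes then either unwashed or washed four times before [3H]PSB-11 exposure. Binding normalized to vehicle (100%); three experiments in duplicate.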
# [13] = system: T3, Adenosine receptor A3 (Homo sapiens), P0DMS8 [Y265F]; experiment: as §5, with “incubated for” for “measured after”, “hrs followed by 4 times membrane washout and subsequent [3H]PSB11 addition” for “hrs”; method in brief: as §6
# [14] = target: T1, Adenosine receptor A3 (Homo sapiens); experiment: Displacement of [3H]PSB11 from human A3 adenosine receptor expressed in CHO cell membranes by scintillation spectrometric method; settings: TDE = time-dependent effect
# Method in brief: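 CHO membranes stably expressing hA3AR (15 µg) in 50 mM Tris-HCl, 5 mM MgCl2, 0.01% CHAPS, 1 mM EDTA, pH 7.4, with ~10 nM [3H]PSB-11 and six competitor concentrations, 120 min at 25 °C. Nonspecific binding defined with 100 µM NECA. Filtration, then scintillation counting; one-site fit, Cheng-Prusoff Ki; three experiments in duplicate.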
# [15] = target: T1, Adenosine receptor A3 (Homo sapiens); experiment: Irreversible displacement of [3H]PSB11 from human A3 adenosine receptor expressed in CHO cell membranes assessed as residual binding level at 10 times Ki measured after 2 hrs by scintillation spectrometric method relative to control; method in brief: as §4
smiles,measurement,setting,value
CCCn1c(=O)c2c(nc3cc(OC)ccn32)n(CCCCNC(=O)c2ccc(S(=O)(=O)F)cc2)c1=O,inhibition,[1],Dose-dependent effect
CCCn1c(=O)c2c(nc3cc(OC)ccn32)n(CCCNC(=O)c2ccc(S(C)(=O)=O)cc2)c1=O,inhibition,[1],Dose-dependent effect
same,inhibition,[2],0%
same,pIC50(app),[3],5.9
same,pIC50(app),[4],6.1
same,Ki,Adenosine receptor A3 [5],525 nM
same,Activity,[6],19.8%
same,Activity,[7],97.6%
same,Kb,Adenosine receptor A3 [8],1260 nM
same,Kb,Adenosine receptor A3 [9],631 nM
CCCn1c(=O)c2c(nc3cc(OC)ccn32)n(CCOC(=O)c2ccc(S(=O)(=O)F)cc2)c1=O,inhibition,[1],Dose-dependent effect
CCCn1c(=O)c2c(nc3cc(OC)ccn32)n(CCNC(=O)c2ccc(S(=O)(=O)F)cc2)c1=O,inhibition,[1],Dose-dependent effect
same,inhibition,[10],27%
CCCn1c(=O)c2c(nc3cc(OC)ccn32)n(CCCNC(=O)c2cccc(S(=O)(=O)F)c2)c1=O,inhibition,[1],Dose-dependent effect
CCCn1c(=O)c2c(nc3cc(OC)ccn32)n(CCCNC(=O)c2ccc(S(=O)(=O)F)cc2)c1=O,inhibition,[1],Dose-dependent effect
same,Activity,[11],8.7%
same,Activity,[12],7.2%
same,Activity,[13],91%
same,inhibition,[14],Tde
same,Activity,[15],11.3%
CCCn1c(=O)c2c(nc3cc(OC)ccn32)n(CCCCOC(=O)c2ccc(S(=O)(=O)F)cc2)c1=O,inhibition,[1],Dose-dependent effect
CCCn1c(=O)c2c(nc3cc(OC)ccn32)n(CCCCOC(=O)c2cccc(S(=O)(=O)F)c2)c1=O,inhibition,[1],Dose-dependent effect
CCCn1c(=O)c2c(nc3cc(OC)ccn32)n(CCOC(=O)c2cccc(S(=O)(=O)F)c2)c1=O,inhibition,[1],Dose-dependent effect
CCCn1c(=O)c2c(nc3cc(OC)ccn32)n(CCNC(=O)c2cccc(S(=O)(=O)F)c2)c1=O,inhibition,[1],Dose-dependent effect
same,inhibition,[10],18%
CCCn1c(=O)c2c(nc3cc(OC)ccn32)n(CCCOC(=O)c2ccc(S(=O)(=O)F)cc2)c1=O,inhibition,[1],Dose-dependent effect
CCCn1c(=O)c2c(nc3cc(OC)ccn32)n(CCCCNC(=O)c2cccc(S(=O)(=O)F)c2)c1=O,inhibition,[1],Dose-dependent effect
CCCn1c(=O)c2c(nc3cc(OC)ccn32)n(CCCOC(=O)c2cccc(S(=O)(=O)F)c2)c1=O,inhibition,[1],Dose-dependent effect
